Test results as given in ChEMBL document CHEMBL2021827, “Caspase-1 inhibitors from an extremophilic fungus that target specific leukemia cell lines” (2012).
Calls of active or inactive are those of the source. The calls are words filed in the database; no cut-off is given here.

Legend:
THP-1 [1] = test: Inhibition of IL-1beta production in human THP1 cells at 50 uM by dilution assay; type: functional, cell-based
In short: (§1)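 THP-1 cells are kept in RPMI with 10% FBS, 0.05 mM 2-mercaptoethanol, sodium pyruvate and penicillin/streptomycin/amphotericin B. They are differentiated with PMA (1 µg/mL) 24 h beforehand, scraped, and resuspended at 1.0 × 10^6 cells/mL. Cells are co-exposed to compound, LPS (20 ng/mL) and TiO2 nanowires (100 µg/mL) for 24 h at 37 °C in CO2. Supernatant IL-1β is measured by ELISA read at 490 nm.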

Caspase-1 (Homo sapiens) = biological target: T1, Caspase-1 (Homo sapiens) (UniProt P29466); test: Inhibition of caspase-1 in human THP1 cells after 24 hrs by fluorometric assay; type: cell-based; conditions: THP-1
T1 sequence (whole entry): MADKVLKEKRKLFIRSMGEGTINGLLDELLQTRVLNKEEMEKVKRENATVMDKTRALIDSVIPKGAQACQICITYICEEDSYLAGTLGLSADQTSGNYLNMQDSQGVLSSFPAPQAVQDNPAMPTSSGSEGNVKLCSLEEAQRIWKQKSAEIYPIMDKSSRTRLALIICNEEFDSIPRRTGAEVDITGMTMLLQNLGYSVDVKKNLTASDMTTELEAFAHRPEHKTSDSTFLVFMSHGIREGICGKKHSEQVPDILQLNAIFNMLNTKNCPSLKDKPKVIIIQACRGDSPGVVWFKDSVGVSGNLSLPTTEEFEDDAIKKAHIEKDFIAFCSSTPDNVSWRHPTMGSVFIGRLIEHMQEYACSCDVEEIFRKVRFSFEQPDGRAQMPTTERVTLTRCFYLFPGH

Leukemia cell = test: Cytotoxicity against human leukemia cells by MTS assay; type: functional, cell-based
THP-1 [2] = test: Inhibition of IL-1beta production in human THP1 cells at 250 uM by ELISA; type: functional, cell-based; in short: as §1
SR = test: Cytotoxicity against human SR cells by MTS assay; type: functional
HL-60(TB) = test: Cytotoxicity against human HL-60(TB) cells by MTS assay; type: functional
CCRF-CEM = test: Cytotoxicity against human CCRF-CEM cells by MTS assay; type: functional
RPMI-8226 = test: Cytotoxicity against human RPMI8226 cells by MTS assay; type: functional
THP-1 [3] = test: Inhibition of IL-1beta production in human THP1 cells at 5 uM by dilution assay; type: functional, cell-based; in short: as §1

C/C=C/C1=CC2=CC(=O)[C@](C)(O)[C@H](OC(=O)c3c(C)cc(O)cc3O)[C@H]2CO1 [BERKAZAPHILONE C]
inhibition (THP-1 [1]): Active | IC100 (Caspase-1 (Homo sapiens)): 25 µM | Activity (Leukemia cell): Active | inhibition (THP-1 [2]): Active | GI50 (SR): 380 nM

COc1cc(OC)c2c(c1)C(=O)O[C@H]2c1coc(C)cc1=O [PENISIMPLICISSIN]
GI50 (HL-60(TB)): 1480 nM | GI50 (CCRF-CEM): 200 nM | Activity (Leukemia cell): Active | inhibition (THP-1 [2]): Active

CCCc1cc(=O)c([C@@H]2OC(=O)c3cc(OC)cc(OC)c32)co1
inhibition (Caspase-1 (Homo sapiens)): inactive | Activity (HL-60(TB)): inactive | inhibition (THP-1 [2]): Active

C/C=C/C1=CC2=CC(=O)[C@](C)(OC(=O)c3c(C)cc(O)cc3O)[C@H](O)[C@H]2CO1 [BERKAZAPHILONE B]
IC100 (Caspase-1 (Homo sapiens)): 25 µM | GI50 (RPMI-8226): 2140 nM | Activity (Leukemia cell): Active | inhibition (THP-1 [3]): Active | inhibition (THP-1 [2]): Active

C/C=C/c1cc(=O)c([C@@H]2OC(=O)c3cc(OC)cc(OC)c32)co1
inhibition (THP-1 [2]): Active
